This is a sample that favours compounds with a hit; in the whole collection about 2.5% have one here.
TRPC4 agonist: activators of mouse TRPC4 channel, primary screen, Fluo4 calcium, HEK293 TRPC4beta/mu-opioid cells; Fluo4 calcium fluorescence; active compounds read high; B-score at 10 µM; hit rate 0.49% among 310,000; Short transient receptor potential channel 4 (Mus musculus), Q9QUQ5; AID 2237, 2010;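 active = B-score above 5 SD of library B-scores, and initial fluorescence ratio not above library mean plus 5 SD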;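 note: positive B-score marks a calcium rise read as TRPC4 activation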
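Assay system: HEK293 cells stably co-expressing mouse TRPC4beta and mu-opioid receptor / Timing: Fluo4 dye loading 45 min at room temperature, 110 s recording / Signal: Fluo4 calcium-sensitive dye fluorescence, kinetic, 1 Hz baseline / Read-out: integrated baseline-normalised fluorescence ratio, converted to per-well B score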
TRPC6 inhibitor: mouse TRPC6 channel inhibitors, primary screen, cell-based, HEK293, membrane potential dye | B-score at 10 µM | hit rate 1.1% among 310,000 | Short transient receptor potential channel 6 (Mus musculus), Q61143 | ACh-evoked depolarization; active compounds read low;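 active = B-score under library mean minus 3 SD, initial fluorescence not abnormally high, positive integrated signal ratio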;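 note: B-score derived from integrated fluorescence ratio over the kinetic read; more negative B-score means stronger inhibition of depolarization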
Target sequence (Q61143 whole entry, looked up): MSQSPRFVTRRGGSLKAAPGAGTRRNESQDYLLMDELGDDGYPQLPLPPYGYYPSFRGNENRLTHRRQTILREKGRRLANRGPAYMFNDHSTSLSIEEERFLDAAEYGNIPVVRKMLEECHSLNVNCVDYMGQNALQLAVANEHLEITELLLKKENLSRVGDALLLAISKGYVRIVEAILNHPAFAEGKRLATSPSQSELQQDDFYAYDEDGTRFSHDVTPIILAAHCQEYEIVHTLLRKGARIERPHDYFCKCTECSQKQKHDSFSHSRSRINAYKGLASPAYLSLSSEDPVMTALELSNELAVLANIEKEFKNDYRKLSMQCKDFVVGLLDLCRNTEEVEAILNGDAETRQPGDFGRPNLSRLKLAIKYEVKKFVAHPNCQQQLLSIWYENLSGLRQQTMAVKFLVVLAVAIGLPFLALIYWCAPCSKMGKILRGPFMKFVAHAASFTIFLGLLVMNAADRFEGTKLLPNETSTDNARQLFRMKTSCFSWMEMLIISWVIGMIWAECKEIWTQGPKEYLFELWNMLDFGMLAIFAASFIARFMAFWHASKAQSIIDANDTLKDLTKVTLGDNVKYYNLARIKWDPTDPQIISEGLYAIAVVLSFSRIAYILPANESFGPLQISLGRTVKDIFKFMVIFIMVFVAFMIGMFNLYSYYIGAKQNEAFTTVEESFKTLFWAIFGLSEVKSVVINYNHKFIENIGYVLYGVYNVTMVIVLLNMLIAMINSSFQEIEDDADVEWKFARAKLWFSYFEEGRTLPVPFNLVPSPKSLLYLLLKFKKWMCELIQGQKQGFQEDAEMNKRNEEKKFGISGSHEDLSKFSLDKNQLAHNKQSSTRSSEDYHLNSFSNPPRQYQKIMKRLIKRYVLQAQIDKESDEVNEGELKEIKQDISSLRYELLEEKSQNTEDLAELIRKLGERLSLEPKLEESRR
TRPC4 potent: positive allosteric modulators of TRPC4, primary screen, cell-based, mouse TRPC4beta, HEK293 mu-opioid, Fluo-4 calcium. Short transient receptor potential channel 4 (Mus musculus), Q9QUQ5. DAMGO EC20, Fluo-4 Ca2+ flux; active compounds read high. B-score at 10 µM. hit rate 0.42% among 310,000;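 active = B-score of calcium response area above 5 SD of library B-scores, with initial fluorescence ratio within 5 SD of library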;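 note: B-score of integrated fluorescence ratio over time as area under calcium response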
TRPC4 block: inhibitors of mouse TRPC4 channel, primary screen, Fluo4 calcium, HEK293 TRPC4beta/mu-opioid cells; hit rate 0.39% among 300,000; DAMGO-evoked Fluo4 calcium flux; active compounds read low; B-score at 10 µM;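 active = B-score over 3 SD under the library average, no early fluorescence shift, positive overall ratio signal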
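Assay system: Stable TRPC4beta/mu-opioid receptor HEK293 cells | Reagent: DAMGO in two steps, submaximal then maximal | Compound dosing: Single concentration per test compound | Signal: Fluo4 Ca2+ flux fluorescence | Evaluation: Per-well B score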
Platelet DG rel: inhibitors of platelet dense granule secretion, primary screen, cell-based, MLPCN, human platelets; human platelet-rich plasma, SFLLRN dense granule ATP release, luminescence; inhibition, %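 (compounds screened at 7.5 µM in platelet-rich plasma)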; hit rate 0.22% among 300,000;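 active = mean replicate score, as percent of positive control, at or above 50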
TRPC6 act: mouse TRPC6 channel activators, primary screen, cell-based, HEK293, membrane potential dye | Short transient receptor potential channel 6 (Mus musculus), Q61143 | HEK293-TRPC6 membrane potential dye fluorescence; active compounds read high | B-score at 10 µM | hit rate 0.13% among 310,000 | AID 2550, 2010;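 active = B-score of the integrated fluorescence ratio above library mean plus 3 SD, and starting fluorescence ratio within library mean plus 5 SD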;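 note: higher score means more depolarization so channel activation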
TRPC4 spec 2: second selectivity test of TRPC6 inhibitors: effect on mouse TRPC4. shares compounds with TRPC6 inhibitor. HEK293 TRPC4/MOR, membrane potential dye fluorescence; channel activated by saturating DAMGO dose. inhibition, % at 10 µM. hit rate 42% among 920;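 active = compounds whose fluorescence signal differed from control wells by over 3 SD, either direction, in both duplicate plates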
TRPC4 spec: mouse TRPC4 modulation by TRPC6 hits, confirmation, selectivity assay for TRPC6 inhibitor project, cell-based, HEK293 TRPC4/mu-opioid, membrane potential dye; shares compounds with TRPC6 inhibitor; membrane potential fluorescence; activity change, negative = inhibition, % at 10 µM; hit rate 61% among 920; AID 2777, 2010;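 active = rise or fall in signal beyond 3 SD of buffer-only wells in both replicate plates, either sign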;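 note: integrated kinetic ratio of fluorescence range over baseline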
HEK293 MPD ctr 2-1: nonspecific membrane potential effects, parental HEK293, confirmation, counter-screen for TRPC6 inhibitor project, cell-based, second counter screen. shares compounds with TRPC6 inhibitor. parental HEK293 membrane potential dye fluorescence; maximal acetylcholine challenge after compound addition. signal change vs control, % at 10 µM. hit rate 31% among 920;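 active = membrane potential signal moving either way by over 3 SD of the maximum-effect control, in both duplicate plates, meaning non-specific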
HEK293 MPD ctr-1: membrane potential modulation in parental HEK293, confirmation, counter-screen for TRPC6 inhibitor project, cell-based | shares compounds with TRPC6 inhibitor | parental HEK293 membrane potential dye fluorescence | hit rate 60% among 920 | AID 2780, 2010 | membrane potential signal change, % at 10 µM;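 active = membrane potential signal shifting up or down by more than 3 SD of buffer-only wells, on both duplicate plates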
HEK293 MPD ctr-2: parental HEK293 membrane potential modulation, confirmation, counter-screen for TRPC6 modulator project, cell-based. hit rate 51% among 2,400. AID 488924, 2010. membrane potential dye fluorescence. shares compounds with TRPC6 inhibitor. membrane potential signal change, % at 10 µM;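 active = membrane potential signal moves up or down beyond 5 SD from buffer-only wells, on both duplicate plates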
HEK293 MPD ctr 2-2: parental HEK293 nonspecific activity of TRPC6 modulators, second screen; hit rate 14% among 2,400; shares compounds with TRPC6 inhibitor; membrane potential dye fluorescence; after compound, maximal acetylcholine stimulation; inhibition, % at 10 µM; AID 488926;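 active = membrane potential signal drops by more than 5 SD from the mean control signal, in both duplicate plates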;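 note: plate controls were acetylcholine ECmax control wells for no effect and buffer only wells for full effect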
TRPC4/MOR mod: TRPC4 modulation by TRPC6 hit compounds, confirmation, selectivity assay for TRPC6 modulator project, cell-based, HEK293 TRPC4/mu-opioid, membrane potential dye, mouse. percent change from control (negative = decrease, positive = increase), % at 10 µM. membrane potential fluorescence. hit rate 69% among 2,400. shares compounds with TRPC6 inhibitor;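 active = membrane potential signal moved up or down beyond 5 SD of buffer control wells, in both duplicate plates, actives on both sides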;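 note: plate controls were assay buffer wells for no effect and DAMGO maximal-effect wells for full effect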
TRPC4 ctr inh 2: second check of whether TRPC6 modulators also affect mouse TRPC4; inhibition, % at 10 µM; hit rate 55% among 2,400; HEK293 TRPC4/mu-opioid, membrane potential dye fluorescence; stimulated with maximal-effect DAMGO; AID 488928; shares compounds with TRPC6 inhibitor;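 active = drop in membrane potential signal beyond 5 SD of the control wells in both duplicate plates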;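 note: TRPC4 counter screen for TRPC6 hits run under conditions tuned for TRPC6 not TRPC4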
TRPC6 inh conf: mouse TRPC6 channel inhibitors, confirmation, HEK293 cells, membrane potential dye, duplicate; ACh-evoked depolarization; hit rate 43% among 3,300; AID 488960, 2010; inhibition, % at 10 µM; shares compounds with TRPC6 inhibitor;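 active = fluorescence ratio falls more than 5 SD below the full-stimulation control mean, in both duplicate runs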;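 note: integrated fluorescence ratio of peak minus minimum over baseline after agonist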
TRPC6 act conf: mouse TRPC6 channel activators, confirmation, HEK293 cells, membrane potential dye, duplicate | shares compounds with TRPC6 inhibitor | HEK293-TRPC6 membrane potential dye fluorescence, FDSS | activation, % at 10 µM | hit rate 11% among 2,800;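 active = ratio signal rise beyond 5 SD above unstimulated control wells' mean, seen in both duplicate runs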;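 note: plate controls were buffer EC0 wells for no effect and acetylcholine ECmax response for full effect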
* hit, by the source's call; i = inactive; . = no result given.

SMILES | TRPC4 agonist | TRPC6 inhibitor | TRPC4 potent | TRPC4 block | Platelet DG rel | TRPC6 act | TRPC4 spec 2 | TRPC4 spec | HEK293 MPD ctr 2-1 | HEK293 MPD ctr-1 | HEK293 MPD ctr-2 | HEK293 MPD ctr 2-2 | TRPC4/MOR mod | TRPC4 ctr inh 2 | TRPC6 inh conf | TRPC6 act conf
COc1cccc(CNC(=O)Cn2ccc3cc(S(=O)(=O)N4CCC(C)CC4)ccc32)c1 | i | i | i | i | -6 | i | . | . | . | . | . | . | . | . | . | .
CCN(CC)c1ccc(N=C2C(=O)Nc3ccccc32)cc1 | i | -7.5* | i | i | 4 | i | . | . | . | . | -261%* | i | -40%* | 89%* | 76%* | i
CCOC(=O)c1sc2ncnc(N3CCN(C)CC3)c2c1C | i | -5.5* | i | i | -1 | i | . | . | . | . | -118%* | i | -20%* | 34%* | i | i
O=C(NC(=S)Nc1ncc(Br)cc1Br)c1ccccc1 | i | i | i | i | -7 | i | . | . | . | . | . | . | . | . | . | .
CSc1nc(O)c(N=Nc2ccc(F)cc2F)c(=O)[nH]1 | i | i | i | i | 10 | i | . | . | . | . | . | . | . | . | . | .
Cc1ccc2c(CN3CCN(S(=O)(=O)c4ccc5c(c4)OCCO5)CC3)cc(=O)oc2c1C | i | -5.6* | i | i | 4 | i | . | . | . | . | i | i | i | i | i | i
CN1C(=O)/C(=C\c2ccc(N(C)C)cc2)OC1=S | i | i | i | i | -4 | 19* | . | . | . | . | 322%* | i | 74%* | i | i | 123%*

Compound activity as filed in PubChem BioAssay.
